Data as given in ChEMBL document CHEMBL1124457, “In vitro antiproliferative activity of 4-substituted 2-(2-hydroxyphenyl)thiazolines on murine leukemia cells” (J Med Chem, 1989).
In brackets after ≈: the same amount, converted by molar mass.

Assays:
L1210 [1] = experiment: Percent of control growth in L1210 cells by addition of 25 uM compound as […] chelate (FeCl3); format: functional, Mus musculus
Procedure, shortened: (§1)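 In L1210 iron-reversal runs, FeCl3 aqueous stock was premixed 1:1 molar with chelator stock until an intense purple colour developed, then added to the cells. Growth was compared with chelator alone, FeCl3 alone and DMSO alone. Cells were counted electronically and growth read 48 h after ligand addition as % of control ± SE.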

L1210 [2] = experiment: Percent viability against L1210 leukemic cells at 50 uM; format: functional, Mus musculus
L1210 [3] = experiment: Percent viability against L1210 leukemic cells at 100 uM; format: functional, Mus musculus
L1210 [4] = experiment: Percent viability against L1210 leukemic cells at 0 uM; format: functional, Mus musculus
P388 [5] = experiment: Antiproliferative activity of compound expressed as concentration that inhibits 50% of growth of P388 leukemic cell suspension from 24 to 48 hr after compound addition; format: functional, cell-based; details: Mus musculus
Procedure, shortened: (§2)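 Cells grown in RPMI 1640 with L-glutamine, 10% defined equine serum, 2% Mopes-Hepes buffer (pH 7.40), penicillin and streptomycin. Tested in log phase (0.5 × 10^5–2 × 10^6 cells/mL), in duplicate. Compound given as 10-µL DMSO stock (one ester in ethanol), with solvent-spiked controls.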

[6] = Partition ratio in 1-octanol / phosphate-buffered saline system; format: physicochemical; details: buffer
Procedure, shortened: (§3)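 Compound film was left by evaporating an alcohol solution under nitrogen. 5 mL each of 1-octanol and PBS (pH 7.1) were added, sealed under nitrogen and agitated 3 h at 27 °C. Each layer was measured by absorbance at 247 nm against Beer's plots (1.25–10 or 3.25–50 μM).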

[7] = Solubility in phosphate-buffered saline (PBS) at pH 7.1; format: physicochemical
L1210 [8] = experiment: Percent viability against L1210 leukemic cells at 200 uM; format: functional, Mus musculus
L1210 [9] = experiment: Percent of control growth in L1210 cells by addition of 25 uM of iron-free compound; format: functional, Mus musculus; procedure, shortened: as §1
L1210 [10] = experiment: Percent viability against L1210 leukemic cells at 25 uM; format: functional, Mus musculus
P388 [11] = experiment: Percent viability against P388 leukemic cells 48 hr after compound addition at 100 uM concentration; format: functional, Mus musculus
Procedure, shortened: (§4)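 Leukemia cells in RPMI 1640 with 10% defined equine serum and Mopes-Hepes buffer (pH 7.40). Compound added from DMSO stock. Viable cells scored by trypan blue exclusion 48 h after compound addition.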

L1210 [12] = experiment: Antiproliferative activity of compound expressed as concentration that inhibits 50% of growth of L1210 leukemic cell suspension from 24 to 48 hr after compound addition.; format: functional, cell-based; details: Mus musculus; procedure, shortened: as §2
L1210 [13] = experiment: Percent viability against L1210 leukemic cells 48 hr after compound addition at 100 uM concentration; format: functional, Mus musculus; procedure, shortened: as §4
P388 [14] = experiment: Percent viability against P388 leukemic cells 48 hr after compound addition at 100 uM; format: functional, Mus musculus; procedure, shortened: as §4
L1210 [15] = experiment: Percent viability against L1210 leukemic cells 48 hr after compound addition at 100 uM; format: functional, Mus musculus; procedure, shortened: as §4
L1210 [16] = experiment: Antiproliferative activity of compound expressed as concentration that inhibits 50% of growth of L1210 leukemic cell suspension from 24 to 48 h after compound addition; format: functional, cell-based; details: Mus musculus; procedure, shortened: as §2
L1210 [17] = experiment: Percent viability against L1210 leukemic cells 48 hr after compound addition at 35 uM concentration; format: functional, Mus musculus; procedure, shortened: as §4
L1210 [18] = experiment: Percent of control growth in L1210 cells by addition of 5 uM of iron-free compound; format: functional, Mus musculus; procedure, shortened: as §1
P388 [19] = experiment: Percent viability against P388 leukemic cells 48 hr after compound addition at 25 uM concentration; format: functional, Mus musculus; procedure, shortened: as §4
[20] = Partition ratio in 1-octanol / phosphate-buffered saline system.; format: physicochemical; details: buffer; procedure, shortened: as §3
L1210 [21] = experiment: Percent of control growth in L1210 cells by addition of 5 uM compound as iron(II) chelate (FeCl3); format: functional, Mus musculus; details: in the assay text read “iron(III) chelate” for “iron(II) chelate”; procedure, shortened: as §1
V79 (Cricetulus griseus) = experiment: Tritiated thymidine uptake is estimated after incubation of 120 min with compound(50 uM) and the radiolabel
P388 [22] = experiment: Percent viability against P388 leukemic cells 48 hr after compound addition at 100 uM concentration; ND= Not defined; format: functional, cell-based; details: Mus musculus; procedure, shortened: as §4
P388 [23] = experiment: Antiproliferative activity of compound expressed as concentration that inhibits 50% of growth of P388 leukemic cell suspension from 24 to 48 hr after compound addition; ND= Not defined; format: functional, cell-based, Mus musculus; procedure, shortened: as §2
L1210 [24] = experiment: Antiproliferative activity, concentration that inhibits 50% of growth of L1210 leukemic cell suspension from 24 to 48 hr after compound addition.; format: functional, cell-based; details: Mus musculus; procedure, shortened: as §2
L1210 [25] = experiment: Percent of control growth in L1210 cells by addition of 100 uM compound as […] chelate (FeCl3); format: functional, Mus musculus; procedure, shortened: as §1
L1210 [26] = experiment: Percent of control growth in L1210 cells by addition of 100 uM of iron-free compound; format: functional, Mus musculus; procedure, shortened: as §1

Row | SMILES | Viability (L1210 [2]) [%] | Viability (L1210 [3]) [%] | Viability (L1210 [4]) [%] | IC50 (P388 [5]) [µM] | Ratio [6] | solubility [7] [µM] | Viability (L1210 [8]) [%] | Viability (P388 [11]) [%] | IC50 (L1210 [12]) [µM] | Viability (L1210 [13]) [%] | Viability (P388 [14]) [%] | Viability (L1210 [15]) [%] | Ratio [20] | other results
1 | CC(=O)N(CCCCNC(=O)C1CSC(c2ccccc2O)=N1)CCCCNC(=O)C1CSC(c2ccccc2O)=N1 (centres undefined) | 100 | 40 | 99 | 12 | > 7 | 10 (≈ 6.12 µg/mL) | 27 | 85 | 21 | 95 |  |  |  | Control of growth (L1210 [1]): 68%; Control of growth (L1210 [9]): 29%; Viability (L1210 [10]): 92%
2 | O=C(O)C1CSC(c2ccccc2O)=N1 (centres undefined) | 81 | 54 | 94 | 17 | 0.03 | 75 (≈ 16.7 µg/mL) | 42 |  |  |  | 77 | 92 |  | IC50 (L1210 [16]): 25 µM
3 | O=C(NCCCCN(CCCCNC(=O)C1CSC(c2ccccc2O)=N1)Cc1ccccc1)C1CSC(c2ccccc2O)=N1 (centres undefined) | 0 |  | 87 | 1 |  | 15 (≈ 9.9 µg/mL) |  |  | 3 |  |  |  | 0.96 | Viability (L1210 [17]): 6%; Control of growth (L1210 [18]): 22%; Viability (P388 [19]): 15%; Control of growth (L1210 [21]): 21%; Control (V79 (Cricetulus griseus)): 48%
4 | CCOC(=N)c1ccccc1O |  |  |  |  |  |  |  |  |  | >99 |  |  |  | Viability (P388 [22]): Not defined; IC50 (P388 [23]): Not defined; IC50 (L1210 [24]): > 200 µM
5 | COC(=O)C1CSC(c2ccccc2O)=N1 (centres undefined) | 36 | 46 | 99 | 18 |  | 50 (≈ 11.9 µg/mL) | 42 |  | 14 |  | 85 | 87 | 11.75 | Control of growth (L1210 [25]): 98%; Control of growth (L1210 [26]): 4%
6 | NC(=O)NO [HYDROXYUREA] |  |  |  | 32 |  |  |  | 96 | 85 | 97 |  |  |  | 
